Type in all cases: functional
The species entered for assay [1] is Rattus norvegicus. Kind of assay: (§1) Percentage of basal lactate efflux before starting the drug perfusion (150 min) with average basal level 689+/-103 pmol/min. A digest of the protocol: (§2)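 Rat striatal microdialysis via U-shaped cellulose-membrane cannula, Ringer perfusion. Once lactate efflux stabilized, test compound perfused as 10 mM solution in Ringer for 15–150 min. Dialysate mixed on-line with lactate dehydrogenase (5 mg/mL) and 0.5 mM NAD+ in carbonate buffer pH 9.5. NADH formed was separated by C18 HPLC (0.05 M phosphate, pH 6.8) and detected electrochemically at 650 mV. Samples injected every 5 min. Change expressed as % of basal. At least duplicate experiments.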

Assay [2] is filed under the species Rattus norvegicus. Nature of the assay: Percentage of basal lactate efflux before starting the drug perfusion (15 min) with average basal level 689+/-103 pmol/min. The method in brief: as §2
Assay [3] is filed under the species Rattus norvegicus. The assay is described as §1. This is another data set of the same source.
The species entered for assay [4] is Rattus norvegicus. Kind of assay: Percentage of basal lactate efflux before starting the drug perfusion (1 min) with average basal level 689+/-103 pmol/min.

On to `C[n+]1cccc2ccccc21`, for which the results for the Basal in the assay filed under Rattus norvegicus [1] and in the assay filed under Rattus norvegicus [2] were 200% and 190%, respectively. In the assay filed under Rattus norvegicus [2], `C[n+]1ccc(C(C)(C)C)cc1` registered a Basal of 106%. For `c1ccc2c(c1)CCNC2` [1,2,3,4-TETRAHYDROISOQUINOLINE], the Basal in the assay filed under Rattus norvegicus [3] was found to be 98%. In the assay listed under Rattus norvegicus [2], `C[n+]1ccccc1-c1ccccc1` came in with a Basal of 160%. Take `C[n+]1ccc(-c2ccccc2)nc1`: the Basal in the assay listed under Rattus norvegicus [2] worked out at 102%.

With `C[n+]1ccc(-c2ccccc2)cc1`, the Basal in the assay filed under Rattus norvegicus [4] was 210%; in the assay filed under Rattus norvegicus [2] it was 280%.

Take `C[n+]1cccc(-c2ccccc2)c1`: the Basal in the assay listed under Rattus norvegicus [2] amounted to 240%. As for `Cc1cc(-c2ccccc2)cc[n+]1C`, the Basal in the assay filed under Rattus norvegicus [4] is recorded as 200%. In the case of `Cc1ccccc1-c1cc[n+](C)cc1`, the Basal in the assay filed under Rattus norvegicus [4] is listed as 155%. Take `Cc1ccc(-[n+]2ccc(C)cc2)cc1`: the Basal in the assay filed under Rattus norvegicus [4] turned out to be 180%; in the assay listed under Rattus norvegicus [2] it was 230%.
